Experimental data from ChEMBL document CHEMBL1152649, “Synthesis, cytotoxicity and human telomerase inhibition activities of a series of 1,2-heteroannelated anthraquinones and anthra[1,2-d]imidazole-6,11-dione homologues” (2009).

Legend:
Assay type in all cases: functional
K562 = assay: Growth inhibition of human K562 cells
Outline: (§1)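 NCI 60 cancer cell line screen run per the Developmental Therapeutics Program protocol. Dose–response curves were plotted against log10 drug concentration for each cell line within its subpanel, and mean graph midpoint values were calculated.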

U-251 = assay: Growth inhibition of human U251 cells
Outline: (§2)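 Assayed in the NCI 60 human cancer cell line panel under the Developmental Therapeutics Program protocol. For each line, dose–response curves were plotted against log10 drug concentration. In the one-dose screen at 10^-5 M, growth was given as percent of untreated control cells, and mean graph midpoint values were averaged.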

SK-MEL-2 = assay: Growth inhibition of human SK-MEL-2 cells; outline: as §2
A498 = assay: Growth inhibition of human A498 cells; outline: as §1
HOP-62 = assay: Growth inhibition of human HOP62 cells; outline: as §1
SNB-19 = assay: Growth inhibition of human SNB19 cells; outline: as §2
CAKI-1 = assay: Growth inhibition of human Caki1 cells; outline: as §1
EKVX = assay: Growth inhibition of human EKVX cells; outline: as §1
OVCAR-5 = assay: Growth inhibition of human OVCAR5 cells; outline: as §1
T47D = assay: Growth inhibition of human T47D cells; outline: as §2
SN12C = assay: Growth inhibition of human SN12C cells; outline: as §2
DU-145 = assay: Growth inhibition of human DU145 cells; outline: as §1
SNB-75 = assay: Growth inhibition of human SNB75 cells; outline: as §2
NCI/ADR-RES = assay: Growth inhibition of human NCI/ADR-RES cells; outline: as §1
RXF 393 = assay: Growth inhibition of human RXF393 cells; outline: as §2
NCI-H460 = assay: Growth inhibition of human NCI-H460 cells; outline: as §1
M14 = assay: Growth inhibition of human M14 cells; outline: as §1
UACC-62 = assay: Growth inhibition of human UACC62 cells; outline: as §2
IGROV-1 [1] = assay: Growth inhibition of human IGROV1 cells; outline: as §1
Malme-3M = assay: Growth inhibition of human MALME-3M cells; outline: as §1
SF-539 = assay: Growth inhibition of human SF539 cells; outline: as §2
786-0 = assay: Growth inhibition of human 786-0 cells; outline: as §1
MDA-MB-435 = assay: Growth inhibition of human MDA-MB-435 cells; outline: as §1
[2] = Growth inhibition of human […] cells; outline: as §2
HCT-116 = assay: Growth inhibition of human HCT116 cells; outline: as §1
IGROV-1 [3] = assay: Antiproliferative activity against human IGROV1 cells assessed as cell growth at 10 uM; conditions: read-out: Activity
Outline: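 NCI 60 cell line panel, single-dose screen (10^-5 M) run by the developmental therapeutics program protocol. Results are given as growth percent of treated cells relative to untreated control cells for each line.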

SK-MEL-5 = assay: Growth inhibition of human SK-MEL-5 cells; outline: as §2
HT-29 = assay: Growth inhibition of human HT-29 cells; outline: as §1
UACC-257 = assay: Growth inhibition of human UACC257 cells; outline: as §2
OVCAR-4 = assay: Growth inhibition of human OVCAR4 cells; outline: as §1
TK-10 = assay: Growth inhibition of human TK10 cells; outline: as §2
SF-295 = assay: Growth inhibition of human SF295 cells; outline: as §2
NCI-H522 = assay: Growth inhibition of human NCI-H522 cells; outline: as §1
CCRF-CEM = assay: Growth inhibition of human CCRF-CEM cells; outline: as §1
MCF7 = assay: Growth inhibition of human MCF7 cells; outline: as §1
SW-620 = assay: Growth inhibition of human SW620 cells; outline: as §2
NCI-H322M = assay: Growth inhibition of human NCI-H322M cells; outline: as §1
BT-549 = assay: Growth inhibition of human BT549 cells; outline: as §1
A549 = assay: Growth inhibition of human A549 cells; outline: as §1
[4] = read-out: LC50 (the source's name)

In the case of `O=C1c2ccccc2C(=O)c2c1ccc1nccnc21`, the GI50 (K562) is reported as 70 nM, the LC50 (K562) is reported as > 100 µM and the TGI (K562) is reported as > 100 µM. The GI50 (U-251) was 5.38 µM, the TGI (U-251) was 42.9 µM and the CC50 (U-251; [4]) was > 100 µM. The GI50 (SK-MEL-2) was 12.7 µM, the TGI (SK-MEL-2) was 55.9 µM and the CC50 (SK-MEL-2; [4]) was > 100 µM. For the same molecule, the GI50 (A498) was 9.31 µM, the TGI (A498) was 50.3 µM and the CC50 (A498; [4]) was > 100 µM. For the same molecule, the GI50 (HOP-62) was 5.64 µM, the TGI (HOP-62) was > 100 µM and the CC50 (HOP-62; [4]) was > 100 µM. The GI50 (SNB-19) was 13.4 µM, the TGI (SNB-19) was > 100 µM and the CC50 (SNB-19; [4]) was > 100 µM. For the same molecule, the GI50 (CAKI-1) was 5.83 µM, the TGI (CAKI-1) was > 100 µM and the CC50 (CAKI-1; [4]) was > 100 µM. For the same molecule, the GI50 (EKVX) was 3.45 µM, the TGI (EKVX) was 72.1 µM and the CC50 (EKVX; [4]) was > 100 µM. The GI50 (OVCAR-5) was 29.3 µM, the TGI (OVCAR-5) was > 100 µM and the CC50 (OVCAR-5; [4]) was > 100 µM. For the same molecule, the GI50 (T47D) was 12.6 µM, the LC50 (T47D) was > 100 µM and the TGI (T47D) was 75.1 µM. The GI50 (SN12C) was 13.2 µM, the TGI (SN12C) was 92.7 µM and the CC50 (SN12C; [4]) was > 100 µM. For the same molecule, the GI50 (DU-145) was 11.4 µM, the TGI (DU-145) was 34.3 µM and the CC50 (DU-145; [4]) was > 100 µM. For the same molecule, the GI50 (SNB-75) was 11.9 µM, the TGI (SNB-75) was > 100 µM and the CC50 (SNB-75; [4]) was > 100 µM. The GI50 (NCI/ADR-RES) was 5.68 µM, the TGI (NCI/ADR-RES) was > 100 µM and the CC50 (NCI/ADR-RES; [4]) was > 100 µM. For the same molecule, the GI50 (RXF 393) was 6.43 µM, the TGI (RXF 393) was > 100 µM and the CC50 (RXF 393; [4]) was > 100 µM. The GI50 (NCI-H460) was 2010 nM, the TGI (NCI-H460) was 26.9 µM and the CC50 (NCI-H460; [4]) was > 100 µM. The GI50 (M14) was 5.14 µM, the TGI (M14) was > 100 µM and the CC50 (M14; [4]) was > 100 µM. For the same molecule, the GI50 (UACC-62) was 13.3 µM, the TGI (UACC-62) was 56.1 µM and the CC50 (UACC-62; [4]) was > 100 µM. For the same molecule, the GI50 (IGROV-1 [1]) was 2550 nM, the TGI (IGROV-1 [1]) was 35.9 µM and the CC50 (IGROV-1 [1]; [4]) was > 100 µM. The GI50 (Malme-3M) was 4.48 µM, the TGI (Malme-3M) was 20.7 µM and the CC50 (Malme-3M; [4]) was 70.8 µM. The GI50 (SF-539) was 2180 nM, the TGI (SF-539) was 53.7 µM and the CC50 (SF-539; [4]) was > 100 µM. For the same molecule, the GI50 (786-0) was 8.87 µM, the TGI (786-0) was > 100 µM and the CC50 (786-0; [4]) was > 100 µM. For the same molecule, the GI50 (MDA-MB-435) was 11.1 µM, the TGI (MDA-MB-435) was 23.7 µM and the CC50 (MDA-MB-435; [4]) was 50.4 µM. For the same molecule, the GI50 [2] was 1610 nM, the TGI [2] was > 100 µM and the CC50 [2, 4] was > 100 µM. The GI50 (HCT-116) was 12.3 µM, the TGI (HCT-116) was > 100 µM and the CC50 (HCT-116; [4]) was > 100 µM. It also gave a growth at 10 µM (IGROV-1 [3]) of 3.44%, a GI50 (SK-MEL-5) of 3.93 µM and a TGI (SK-MEL-5) of 17.1 µM. For the same molecule, the CC50 (SK-MEL-5; [4]) was 44.4 µM, the GI50 (HT-29) was 7.01 µM and the TGI (HT-29) was > 100 µM. The CC50 (HT-29; [4]) was > 100 µM, the GI50 (UACC-257) was 13 µM and the TGI (UACC-257) was 68.3 µM. For the same molecule, the CC50 (UACC-257; [4]) was > 100 µM, the GI50 (OVCAR-4) was 10.5 µM and the TGI (OVCAR-4) was > 100 µM. The CC50 (OVCAR-4; [4]) was > 100 µM, the GI50 (TK-10) was 5 µM and the TGI (TK-10) was > 100 µM. For the same molecule, the CC50 (TK-10; [4]) was > 100 µM, the GI50 (SF-295) was 4.35 µM and the TGI (SF-295) was 32.3 µM. The CC50 (SF-295; [4]) was > 100 µM, the GI50 (NCI-H522) was 4.64 µM and the TGI (NCI-H522) was 32.5 µM. The CC50 (NCI-H522; [4]) was > 100 µM, the GI50 (CCRF-CEM) was 2460 nM and the TGI (CCRF-CEM) was > 100 µM. The CC50 (CCRF-CEM; [4]) was > 100 µM, the GI50 (MCF7) was 720 nM and the TGI (MCF7) was 29.8 µM. The CC50 (MCF7; [4]) was > 100 µM, the GI50 (SW-620) was 1710 nM and the TGI (SW-620) was 30.8 µM. The CC50 (SW-620; [4]) was > 100 µM, the GI50 (NCI-H322M) was 16.3 µM and the TGI (NCI-H322M) was 96.1 µM. For the same molecule, the CC50 (NCI-H322M; [4]) was > 100 µM, the GI50 (BT-549) was 12.2 µM and the LC50 (BT-549) was > 100 µM. The TGI (BT-549) was 93.5 µM, the GI50 (A549) was 4.53 µM and the TGI (A549) was > 100 µM. The CC50 (A549; [4]) was > 100 µM.

Work on `N#Cc1ccc(-c2nc3ccc4c(c3[nH]2)C(=O)c2ccccc2C4=O)cc1` yielded a growth at 10 µM (IGROV-1 [3]) of 66.3%.
